Rin1-Abl PPI inh = inhibitors of human Rin1-Abl protein interaction; P00519+Q13671; TR-FRET Rin1/Abl binding, biochemical; inhibition, % at 7.35 µM; 360,000 compounds, 0.4% hits; in the data active = inhibition above about 5%, passing the limit was not always enough
Target sequence (P00519 whole entry, looked up): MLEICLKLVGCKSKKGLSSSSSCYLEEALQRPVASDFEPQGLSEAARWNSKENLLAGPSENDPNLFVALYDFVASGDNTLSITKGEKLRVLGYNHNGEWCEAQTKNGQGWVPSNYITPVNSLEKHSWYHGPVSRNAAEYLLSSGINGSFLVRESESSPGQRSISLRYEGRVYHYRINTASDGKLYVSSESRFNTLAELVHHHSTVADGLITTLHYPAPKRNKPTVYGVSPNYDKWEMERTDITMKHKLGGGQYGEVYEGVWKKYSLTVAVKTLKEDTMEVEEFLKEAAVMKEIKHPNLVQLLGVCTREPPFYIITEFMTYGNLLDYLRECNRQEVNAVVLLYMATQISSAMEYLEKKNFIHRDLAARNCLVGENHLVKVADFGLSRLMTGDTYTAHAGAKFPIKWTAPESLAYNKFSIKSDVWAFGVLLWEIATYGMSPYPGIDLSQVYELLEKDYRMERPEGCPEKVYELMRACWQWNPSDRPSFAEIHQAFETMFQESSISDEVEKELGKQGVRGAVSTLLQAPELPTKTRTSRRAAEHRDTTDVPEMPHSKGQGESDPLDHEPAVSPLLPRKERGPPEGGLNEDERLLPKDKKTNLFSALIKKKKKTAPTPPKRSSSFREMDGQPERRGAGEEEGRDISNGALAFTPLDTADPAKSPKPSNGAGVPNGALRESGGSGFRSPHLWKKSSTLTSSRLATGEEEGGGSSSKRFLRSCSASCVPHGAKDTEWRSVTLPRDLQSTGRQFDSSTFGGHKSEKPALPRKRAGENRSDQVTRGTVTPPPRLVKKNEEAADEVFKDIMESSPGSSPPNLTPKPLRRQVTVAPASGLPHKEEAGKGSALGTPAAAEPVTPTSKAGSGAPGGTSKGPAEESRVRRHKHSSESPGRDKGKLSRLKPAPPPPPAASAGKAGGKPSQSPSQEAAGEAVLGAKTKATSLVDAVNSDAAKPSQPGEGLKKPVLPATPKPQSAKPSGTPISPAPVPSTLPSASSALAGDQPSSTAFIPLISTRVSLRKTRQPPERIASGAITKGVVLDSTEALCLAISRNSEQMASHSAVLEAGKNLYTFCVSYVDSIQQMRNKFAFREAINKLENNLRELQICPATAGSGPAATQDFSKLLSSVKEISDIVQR
Target sequence (Q13671 whole entry, looked up): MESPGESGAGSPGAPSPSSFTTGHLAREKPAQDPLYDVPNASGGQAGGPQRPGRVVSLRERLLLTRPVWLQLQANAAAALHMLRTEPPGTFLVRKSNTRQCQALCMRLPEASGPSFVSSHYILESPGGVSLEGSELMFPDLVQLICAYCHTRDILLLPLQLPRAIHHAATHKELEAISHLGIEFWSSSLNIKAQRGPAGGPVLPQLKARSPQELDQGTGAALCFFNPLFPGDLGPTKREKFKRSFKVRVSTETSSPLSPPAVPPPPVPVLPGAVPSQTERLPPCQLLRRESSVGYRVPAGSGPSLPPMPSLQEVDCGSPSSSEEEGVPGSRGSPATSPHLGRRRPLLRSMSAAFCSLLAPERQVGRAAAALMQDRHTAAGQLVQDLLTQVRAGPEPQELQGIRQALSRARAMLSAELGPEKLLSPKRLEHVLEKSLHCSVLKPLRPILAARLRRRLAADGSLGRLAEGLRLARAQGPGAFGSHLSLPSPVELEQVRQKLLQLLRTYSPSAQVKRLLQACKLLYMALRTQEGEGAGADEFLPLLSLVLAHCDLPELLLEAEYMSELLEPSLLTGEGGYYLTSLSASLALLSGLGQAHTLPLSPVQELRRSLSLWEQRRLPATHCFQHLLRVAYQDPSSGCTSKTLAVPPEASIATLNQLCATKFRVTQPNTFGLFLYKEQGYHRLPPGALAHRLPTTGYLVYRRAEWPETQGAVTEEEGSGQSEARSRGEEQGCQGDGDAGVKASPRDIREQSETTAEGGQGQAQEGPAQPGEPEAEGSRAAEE
SUMO HTRF inh = blocks human SUMOylation mediated by UBC9; P63279; HTRF SUMOylation assay, SAE1/SAE2 + UBC9, in vitro; inhibition, % at 35 µM; 290,000 compounds, 0.36% hits; in the data active = inhibition above about 50%, passing the limit was not always enough
Apaf1 inhib = inhibitors of human Apaf-1 apoptosome. O14727. reconstituted apoptosome caspase-3 activity, DEVD-Rh110 fluorescence. inhibition, % at 20 µM. 330,000 compounds, 0.71% hits; active = inhibition of at least 40% at 20 µM
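System: reconstituted apoptosome with Apaf-1, cytochrome c, caspase-9, procaspase-3, dATP; Signal: Rh110 fluorescence intensity; Schedule: 30 min compound preincubation, 50 min activation, room temperature; Reagent: cytochrome c trigger plus (Z-DEVD)2-Rh110 caspase-3 substrate.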
GSTO1 inh = counter-screen for RBBP9 inhibitors: inhibitors of human GSTO1; AID 1974; 300,000 compounds, 1.1% hits; recombinant GSTO1, activity-based probe fluorescence polarization; P78417; inhibition, % at 5.96 µM;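 active = inhibition above the campaign mean inhibition plus 3 SD, cut at about 35% in these data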
PAD4 FP inh = inhibitors of human PAD4. 330,000 compounds, 0.41% hits. recombinant PAD4, RCA probe fluorescence polarization. inhibition, % at 6.36 µM. AID 485272;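 active = percent inhibition above a cutoff equal to the mean of all tested compounds plus 3 SD, cut at about 15% in these data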
UBC13 polyUb = human UBC13 polyubiquitination inhibition; inhibition, % at 20 µM; P61088; UBC13 polyubiquitin chain formation, TR-FRET; 330,000 compounds, 0.47% hits; in the data active = inhibition above about 45%, passing the limit was not always enough
Rin1-Abl confirm = Rin1-Abl interaction inhibition confirmation. shares compounds with Rin1-Abl PPI inh. TR-FRET Rin1-Abl binding, purified proteins. inhibition, % at 7.35 µM. 1,300 compounds, 49% hits. AID 602124
GFP quench = quenches GFP fluorescence, counter-screen for Rin1-Abl inhibitors; shares compounds with Rin1-Abl PPI inh; inhibitors/quenchers counterscreen; inhibition, % at 6.75 µM; 1,300 compounds, 8.5% hits;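 note: ABL1-eGFP fusion protein alone without its partner RIN1-SBP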
GFP quench DR = GFP fluorescence interference dose response | AID 602182 | shares compounds with Rin1-Abl PPI inh | IC50, µM | GFP fluorescence interference/quenching counterscreen | 230 tested, under 10 active; call rule not given here;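 note: ABL1-eGFP fusion protein alone without its RIN1 binding partner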
Of the large screens only hits and unclear results are named; the others gave an inactive call (follow-up assays come after a bar, where shown). A selection: hits, their analogues and other compounds. The true share with any hit is near 2.2%. Cut-off read from the data, not from the text of the source, unless noted: active = inhibition above about 6.5%; inactive = the rest.

COC(=O)C1=C(c2ccc(-c3ccccc3)c(F)c2)C[C@@H]2CC[C@H]1N2C(=O)NCc1cccc2ccccc12	none (no result: SUMO HTRF inh, GSTO1 inh)
Fc1ccccc1CCNCc1ccccc1	Rin1-Abl PPI inh 8.8 | Rin1-Abl confirm inactive | GFP quench inactive
Cc1nc2nc(C)n(CCN3CCOCC3)c(=O)c2c(-c2cccc([N+](=O)[O-])c2)c1C(=O)CCCCCCCCCCN1CCC(c2ccccc2)(c2ccccc2)CC1	Rin1-Abl PPI inh 61 (no result: SUMO HTRF inh, Apaf1 inhib, GSTO1 inh, PAD4 FP inh, UBC13 polyUb) | Rin1-Abl confirm 69 | GFP quench inactive | GFP quench DR inactive
O=C(O)CCCCC1SCC2NC(=O)NC21 (configuration not stated)	Rin1-Abl PPI inh 86 | Rin1-Abl confirm 92 | GFP quench inactive | GFP quench DR inactive
NC1=NC(=O)C(c2ccccc2)O1 (configuration not stated)	none (no result: Rin1-Abl PPI inh, Apaf1 inhib, GSTO1 inh, PAD4 FP inh, UBC13 polyUb)
Fc1ccc(CNCCc2ccccc2F)cc1	none

Assay outcomes from PubChem.
